Calls of active or inactive are those of the source. The rule behind the calls is not given here.
How the values were obtained:
Influenza A virus [1] = test: Antiviral activity against pandemic Influenza A virus (A/Netherlands/602/09(H1N1)) infected in MDCK cells at MOI of 10^-3 assessed as decrease in viral load after 18 hrs by immunofluorescence analysis; type: functional, organism-based
[2] = Selectivity index, ratio of CC50 for MDCK cells to IC50 for pandemic Influenza A virus (A/Netherlands/602/09(H1N1)) infected in MDCK cells at MOI of 10^-3 after 18 hrs; type: toxicity, cell-based; conditions: dog, read-out: Ratio CC50/IC50
[3] = Safety index, ratio of compound CC50 to naproxen CC50 for MDCK cells by MTT assay; type: ADME, cell-based, Canis lupus familiaris; conditions: dog
Influenza A virus [4] = test: Stabilization of Influenza A virus nucleoprotein assessed as melting temperature at 5 to 15 uM measured for 10 mins
MDCK = test: Inhibition of nucleoprotein/polymerase acidic protein (1 to 27 residues) interaction in Influenza A virus (A/WSN/1933 (H1N1)) infected in MDCK cells by Western blot analysis; type: cell-based
Method in brief: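 MDCK cells were infected with A/WSN/33 at MOI 2 for 18 h and lysed in PBS with protease inhibitors and 0.5% NP40 by freezing; nucleic acids were not digested. Streptavidin beads loaded with 250 µM biotinylated PA(1-27) were incubated with the lysate 18 h at 4 °C, with or without compound. Bound NP was detected by anti-NP monoclonal western blot.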

[5] = Cytotoxicity against MDCK cells assessed as reduction in cell viability after 48 hrs by trypan blue staining based method; set-up: species or system Canis lupus familiaris; conditions: dog
Method in brief: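 MDCK cells, 3.2 x 10^5 per well, were grown 24 h and then exposed to serial compound dilutions under the same conditions as the MTT test. At 48 h, cells were washed, trypsinised and stained with Trypan blue, and viable and dead cells were counted by phase-contrast microscopy.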

[6] = Selectivity index, ratio of CC50 for MDCK cells to IC50 for Influenza A virus (A/WSN/1933(H1N1)) infected in MDCK cells at MOI of 10^-3 after 48 hrs; type: toxicity, cell-based; conditions: dog, read-out: Ratio CC50/IC50
Influenza A virus [7] = test: Potency index, ratio of naproxen IC50 to compound IC50 for Influenza A virus (A/WSN/1933(H1N1)) infected in MDCK cells at MOI of 2 after 18 hrs by immunofluorescence analysis; type: functional
[8] = Selectivity index, ratio of CC50 for MDCK cells to IC50 for Influenza A virus (A/WSN/1933(H1N1)) infected in MDCK cells at MOI of 2 after 18 hrs; type: toxicity, cell-based; conditions: dog, read-out: Ratio CC50/IC50
[9] = Selectivity index, ratio of CC50 for MDCK cells to IC50 for Influenza A virus (A/Udorn/1972 (H3N2)) infected in MDCK cells at MOI of 2 after 18 hrs; type: toxicity, cell-based; conditions: dog, read-out: Ratio CC50/IC50
Influenza A virus [10] = test: Antiviral activity against Influenza A virus (A/Puerto Rico/8/1934(H1N1)) infected in C57BL/6J mouse assessed as recovery of weight loss at 1 mg/mouse/day, ip qd treated up to day 2 starting at 5 to 10 mins post infection measured up to day 12 relative to control; type: functional
Method in brief: (§1)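 Intranasal A/PR/8/34 challenge at 500 PFU in female C57BL/6J mice, 5–6 weeks old, under ketamine/xylazine. Dosing was i.p. once daily on days 0, 1 and 2, starting 5–10 min post-inoculation; 1 mg/mouse is 50 mg/kg and 8 mg/mouse is 400 mg/kg. There were 10 mice per group, with saline vehicle. Survival and body weight were scored daily, with 20% weight loss as the mortality endpoint.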

A549 = test: Downregulation of COX2 level in human A549 cells infected with Influenza A virus at MOI of 2 at 100 uM after 18 hrs in presence of gamma-ATP by immunofluorescence analysis; type: cell-based; conditions: a549, 18 h
Method in brief: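 A549 cells were pretreated with compound for 30 min, then either infected with IAV at MOI 2 for 18 h or activated with 100 µM γ-ATP for 1 h with or without compound. Cells were fixed in 3% PFA and permeabilised with 0.1% triton. COX2 was immunostained overnight with a primary antibody and detected with an Alexa 647 secondary.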

Influenza A virus [11] = test: Antiviral activity against Influenza A virus (A/Puerto Rico/8/1934(H1N1)) infected in C57BL/6J mouse assessed as recovery of weight loss at 8 mg/mouse/day, ip qd treated up to day 2 starting at 5 to 10 mins post infection measured up to day 12 relative to control; type: functional; method in brief: as §1
[12] = Selectivity index, ratio of CC50 for human A549 cells to IC50 for Influenza A virus (A/Udorn/1972 (H3N2)) after 18 hrs; type: toxicity; conditions: read-out: Ratio CC50/IC50
Influenza A virus [13] = test: Antiviral activity against Influenza A virus (A/Udorn/1972 (H3N2)) infected in MDCK cells at MOI of 2 assessed as decrease in viral load after 18 hrs by immunofluorescence analysis; type: functional, organism-based
Method in brief: (§2)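 MDCK or A549 cells, 0.32 x 10^6 per well, were held 24 h serum-free to 80% confluence and then infected at MOI 2. Compound (0.1–500 µM) or vehicle was added right after virus adsorption. At 18 h, viral NP was read by immunofluorescence and corrected for cell number by DAPI. Runs were in triplicate, repeated at least twice, and IC50 came from a dose-response fit.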

Influenza A virus [14] = test: Antiviral activity against Influenza A virus (A/Udorn/1972 (H3N2)) infected in human A549 cells assessed as decrease in viral load after 18 hrs by immunofluorescence analysis; type: functional, organism-based; conditions: A549, 18 h; method in brief: as §2
Influenza A virus [15] = test: Antiviral activity against Influenza A virus (A/Puerto Rico/8/1934(H1N1)) infected in C57BL/6J mouse assessed as increase in mouse survival at 8 mg/mouse/day, ip qd treated up to day 2 starting at 5 to 10 mins post infection measured at day 12; type: functional, organism-based; method in brief: as §1
Influenza A virus [16] = test: Antiviral activity against Influenza A virus (A/Udorn/1972 (H3N2)) infected in MDCK cells at MOI of 10^-3 assessed as decrease in viral load after 18 hrs by crystal violet staining-based plaque assay; type: functional, organism-based
[17] = Binding affinity to Influenza A virus nucleoprotein by surface plasmon resonance analysis
Influenza A virus [18] = test: Antiviral activity against Influenza A virus (A/Puerto Rico/8/1934(H1N1)) infected in C57BL/6J mouse assessed as decrease in viral load in bronchoalveolar lavage at 8 mg/mouse/day, ip qd treated up to day 2 starting at 5 to 10 mins post infection relative to control; type: functional
Method in brief: (§3)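 Female C57BL/6J mice, 5–6 weeks old, were anaesthetised with ketamine/xylazine (43/5 mg/kg) and inoculated intranasally with A/PR/8/34 at 500 PFU. Treatment was i.p. once daily on days 0, 1 and 2, starting 5–10 min after inoculation; 1 mg/mouse is 50 mg/kg and 8 mg/mouse is 400 mg/kg. BAL infectious titre was measured by plaque assay against saline-treated mice.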

Influenza A virus [19] = test: Antiviral activity against Influenza A virus (A/WSN/1933(H1N1)) infected in MDCK cells at MOI of 10^-3 assessed as decrease in viral load after 48 hrs by crystal violet staining-based plaque assay; type: functional, organism-based
Method in brief: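 Serum-starved MDCK cells, 0.32 x 10^6 per well, were infected with A/WSN/33 at MOI 10^-3 (multi-cycle). Compound (0.1–500 µM) or vehicle was added immediately after adsorption. After 48 h, titres in clarified supernatant were read by plaque assay with crystal violet. Runs were in triplicate, repeated at least twice, and IC50 came from a dose-response fit.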

Influenza A virus [20] = test: Antiviral activity against Influenza A virus (A/Puerto Rico/8/1934(H1N1)) infected in C57BL/6J mouse assessed as decrease in viral load in bronchoalveolar lavage at 1 mg/mouse/day, ip qd treated up to day 2 starting at 5 to 10 mins post infection relative to control; type: functional; method in brief: as §3
Influenza A virus [21] = test: (§4) Inhibition of Influenza A virus nucleoprotein/polymerase acidic protein (1 to 27 residues) complex formation in presence of DNA by surface plasmon resonance analysis
Method in brief: (§5)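 Biotinylated PA(1-27) was captured on the chip at about 1500 RU, with a scrambled peptide on the same chip at similar RU. NP (12–2500 nM), alone or as NP-DNA complex, was injected with or without compound up to 50 µM. Running buffer was 20 mM Tris-HCl pH 7.4, 300 mM NaCl, 0.005% P20, at 25 °C and 30 µl/min. Regeneration used guanidinium chloride then 10 mM NaOH.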

[22] = as §4; method in brief: as §5
Influenza A virus [23] = test: Antiviral activity against Influenza A virus (A/Puerto Rico/8/1934(H1N1)) infected in ip dosed C57BL/6J mouse assessed as increase in mouse survival administered once daily treated up to day 2 starting at 5 to 10 mins post infection; type: functional, organism-based; method in brief: as §1
Influenza A virus [24] = test: Inhibition of Influenza A virus nucleoprotein/polymerase acidic protein (1 to 27 residues) complex formation at 100 nM by surface plasmon resonance analysis; method in brief: as §5
Influenza A virus [25] = test: Antiviral activity against Influenza A virus (A/Puerto Rico/8/1934(H1N1)) infected in C57BL/6J mouse assessed as recovery of weight loss at 8 mg/mouse/day, ip qd […] starting at 5 to 10 mins post infection measured up to day 12; type: functional, organism-based
Influenza A virus [26] = test: Antiviral activity against Influenza A virus (A/Puerto Rico/8/1934(H1N1)) infected in C57BL/6J mouse assessed as survival at 1 to 8 mg/mouse/day, ip qd treated up to day 2 starting at 5 to 10 mins post infection measured at day 12 relative to control; type: functional; method in brief: as §1
Influenza A virus [27] = test: Antiviral activity against Influenza A virus (A/WSN/1933(H1N1)) infected in MDCK cells at MOI of 2 assessed as decrease in viral load after 18 hrs by immunofluorescence analysis; type: functional, organism-based; method in brief: as §2
Influenza A virus [28] = test: Antiviral activity against Influenza A virus (A/Udorn/1972 (H3N2)) infected in MDCK cells at MOI of 0.2 assessed as decrease in viral load after 18 hrs by immunofluorescence analysis; type: functional, organism-based
[29] = target: PA/PB1 (Influenza A virus (A/Puerto Rico/8/1934(H1N1)), UniProt P03431+P03433); test: Binding affinity to biotin labelled Influenza A virus polymerase acidic protein (1 to 27 residues) by surface plasmon resonance analysis; type: protein assay; method in brief: as §5
Influenza A virus [30] = conditions: 50 uM
[31] = Cytotoxicity against MDCK cells assessed as reduction in cell viability after 24 to 72 hrs by MTT assay; conditions: dog
Influenza A virus [32] = test: microbe, parasite or virus in culture; conditions: MDCK, 18 h
[33] = Cytotoxicity against human A549 cells assessed as reduction in cell viability after 48 hrs by MTT assay; type: cell-based
Method in brief: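 Cells were seeded at 3.2 x 10^5 per well and kept 1 day at 37 °C in MEM without serum. Serial compound dilutions were added and cells incubated a further 48 h. The MTT read-out was absorbance at 550 nm minus 650 nm, and CC50 was taken from a dose-response fit.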

| SMILES | IC50 (Influenza A virus [1]) | selectivity ratio at 18 h [2] | selectivity ratio [3] | Tm (Influenza A virus [4]) | inhibition (active/not active) (MDCK) | CC50 at 48 h [5] | selectivity ratio at 48 h [6] | selectivity ratio at 18 h [8] | selectivity ratio at 18 h [9] | Activity (Influenza A virus [10]) | selectivity ratio at 18 h [12] | IC50 (Influenza A virus [14]) | Ki [17] | IC50 (Influenza A virus [19]) | fold change (FC) (Influenza A virus [20]) | inhibition (Influenza A virus [24]) | IC50 (Influenza A virus [27]) | other results |
| --- | --- | --- | --- | --- | --- | --- | --- | --- | --- | --- | --- | --- | --- | --- | --- | --- | --- | --- |
| COc1ccc2cc(-c3c(C(=O)O)cc(Oc4ccc(N)cc4)cc3C(=O)O)ccc2c1 | 21 µM | 619 | 10 | 38 to 47 °C | Active | ≥ 10000 µM | – | – | – | – | – | – | – | – | – | – | – | – |
| COc1ccc2cc(-c3c(C(=O)[O-])cccc3C(=O)[O-])ccc2c1.[Na+].[Na+] | 1.8 µM | 7220 | 10 | 46 °C | Active | – | 4480 to 5200 | 684 | 650 | >=95% | 520 | 25 µM | 0.097 µM | 2.9 µM | 6 | Active | 19 µM | Ratio IC50 (Influenza A virus [7]): 5; Activity (A549): Non-Toxic; Activity (Influenza A virus [11]): 5%; IC50 (Influenza A virus [13]): 20 µM; Activity (Influenza A virus [15]): Active; IC50 (Influenza A virus [16]): 2 µM; fold change (FC) (Influenza A virus [18]): 120; inhibition (Influenza A virus [21]): Dose-dependent effect; IC50 [22]: 0.03 µM; Activity (Influenza A virus [23]): Dose-dependent effect; Activity (Influenza A virus [25]): Active; Survival (Influenza A virus [26]): 70%; IC50 (Influenza A virus [28]): 7 µM; Ki [29]: 30 µM |
| COc1ccc2cc([C@H](C)C(=O)O)ccc2c1 [NAPROXEN] | – | – | – | 41 °C | inactive | 1000 µM | 87 | 14 | 12 | 85% | 12.5 | 112 µM | 0.25 µM | 16 µM | 2 | inactive | 100 µM | inhibition (Influenza A virus [30]): inactive; CC50 [31]: 1400 µM; IC50 (Influenza A virus [32]): 120 µM; CC50 at 48 h [33]: 1400 µM |

From ChEMBL document CHEMBL4196106, “From Naproxen Repurposing to Naproxen Analogues and Their Antiviral Activity against Influenza A Virus” (J Med Chem, 2018)
